Data on 10 compounds can be found in ChEMBL document CHEMBL1154167, “Discovery of azetidinyl ketolides for the treatment of susceptible and multidrug resistant community-acquired respiratory tract infections” (J Med Chem, 2009).

Data set [1] relates to Streptococcus pneumoniae. The experiment in a line: Antibacterial activity against multidrug-susceptible Streptococcus pneumoniae 1016 by NCCLS method. The class given is functional.
The test system of data set [2] is Streptococcus pneumoniae. The experiment in a line: Antibacterial activity against multidrug-resistant Streptococcus pneumoniae 1095 harboring ermB gene by NCCLS method. The class given is functional.
For data set [3], the system named is Streptococcus pneumoniae. The experiment in a line: Antibacterial activity against multidrug-resistant Streptococcus pneumoniae 1175 harboring mefA gene by NCCLS method. The data set is classed as functional.
A further data set deals with Streptococcus pyogenes. The data set is described as follows: Antibacterial activity against multidrug-resistant Streptococcus pyogenes 1079 harboring ermB gene by NCCLS method. The class given is functional.
In data set [4] the test system is Haemophilus influenzae. The data set is described as follows: Antibacterial activity against multidrug-susceptible Haemophilus influenzae 1325 by NCCLS method. The data set is classed as functional.
The nature of data set [5]: Metabolic stability in human liver microsomes assessed as hepatic extraction ratio at 1 uM. The class given is ADME, Microsome. The following applies: read-out: ERH. Put shortly:
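Human liver microsomes used to screen for metabolic clearance; the readout was the microsomal extraction ratio (ER).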
In general terms: Liver microsomes are a subcellular fraction often used to study metabolism.

Data set [6] is described as follows: Metabolic stability in human liver cytosol assessed as compound turnover at 1 uM after 60 mins. The class given is ADME, tissue-based. The following applies: 1 h. Put shortly: (§1)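 Human liver cytosol incubations, used as a readout of aldehyde oxidase metabolism, run with and without the AO inhibitor raloxifene.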
The nature of data set [7]: Metabolic stability in human liver cytosol assessed as compound turnover at 1 uM in presence of aldehyde oxidase inhibitor raloxifene. The data set is classed as ADME. The gist of the method: as §1
In data set [8] the target is Voltage-gated inwardly rectifying potassium channel KCNH2 (Homo sapiens, UniProt Q12809). The experiment in a line: Inhibition of human ERG by patch-clamp assay. (The patch-clamp technique gives a direct electrical read-out from membranes.)
Voltage-gated inwardly rectifying potassium channel KCNH2, sequence (Q12809 whole entry): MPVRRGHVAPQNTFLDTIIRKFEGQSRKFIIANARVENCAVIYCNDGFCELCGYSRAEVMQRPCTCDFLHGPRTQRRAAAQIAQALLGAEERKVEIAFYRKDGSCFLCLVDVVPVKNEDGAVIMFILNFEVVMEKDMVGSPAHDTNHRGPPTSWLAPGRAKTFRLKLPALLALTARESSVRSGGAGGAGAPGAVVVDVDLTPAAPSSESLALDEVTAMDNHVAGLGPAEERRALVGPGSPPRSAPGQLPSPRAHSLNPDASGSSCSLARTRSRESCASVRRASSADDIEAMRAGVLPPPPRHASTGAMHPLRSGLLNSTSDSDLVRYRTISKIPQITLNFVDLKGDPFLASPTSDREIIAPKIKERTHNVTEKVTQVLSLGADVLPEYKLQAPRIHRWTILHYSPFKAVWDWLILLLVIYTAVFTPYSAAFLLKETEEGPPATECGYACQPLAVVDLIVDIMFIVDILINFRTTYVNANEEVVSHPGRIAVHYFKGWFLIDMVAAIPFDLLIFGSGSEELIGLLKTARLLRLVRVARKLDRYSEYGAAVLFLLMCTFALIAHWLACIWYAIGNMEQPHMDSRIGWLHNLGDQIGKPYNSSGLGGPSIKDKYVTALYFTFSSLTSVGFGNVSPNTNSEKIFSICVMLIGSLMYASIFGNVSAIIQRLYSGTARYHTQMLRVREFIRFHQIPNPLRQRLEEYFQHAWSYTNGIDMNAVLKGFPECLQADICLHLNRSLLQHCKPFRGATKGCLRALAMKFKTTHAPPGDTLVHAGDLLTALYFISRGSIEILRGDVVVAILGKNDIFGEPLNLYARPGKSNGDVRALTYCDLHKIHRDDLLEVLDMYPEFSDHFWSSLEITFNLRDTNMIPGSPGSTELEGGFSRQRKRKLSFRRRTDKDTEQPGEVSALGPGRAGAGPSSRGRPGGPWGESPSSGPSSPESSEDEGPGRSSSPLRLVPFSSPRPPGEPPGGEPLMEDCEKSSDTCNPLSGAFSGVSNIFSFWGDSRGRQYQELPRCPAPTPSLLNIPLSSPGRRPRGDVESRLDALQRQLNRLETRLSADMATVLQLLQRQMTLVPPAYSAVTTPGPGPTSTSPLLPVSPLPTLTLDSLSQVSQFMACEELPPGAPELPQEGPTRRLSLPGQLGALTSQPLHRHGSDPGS
Data set [9] deals with Streptococcus pneumoniae. The data set is described as follows: Antibacterial activity against multidrug-resistant Streptococcus pneumoniae 1095 harboring ermB infected in po dosed mouse respiratory tract model assessed as survival administered 18 hrs postinfection BID for 2 days measured on day 10 postinfection. The following applies: Streptococcus pneumoniae, 1095, po; read-out: PD50. The class given is functional. Put shortly: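 Murine respiratory tract infection model using S. pneumoniae 1095 (erm). Compounds were given orally. The outcome was the 50% protective dose (PD50), reported as (mg/kg)/dose.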

Data set [10] relates to Haemophilus influenzae. The data set is described as follows: Antibacterial activity against multidrug-susceptible Haemophilus influenzae 1325 infected in po dosed Mongolian gerbil otitis media model assessed as reduction of bacterial infection administered 18 hrs postinfection TID for 2 days measured on day 4 postinfection. The data set is classed as functional. The conditions noted are these: Haemophilus influenzae, 1325, po. The gist of the method: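 Gerbil otitis media model infected with H. influenzae 1325; compounds given orally. Efficacy expressed as ED50 in (mg/kg)/dose.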

Values after ≈ are worked out from the molar mass of the structure shown.

For the compound `CC[C@H]1OC(=O)[C@H](C)C(=O)[C@H](C)[C@@H](O[C@@H]2O[C@H](C)C[C@H](N(C)C)[C@H]2O)[C@](C)(OC)C[C@@H](C)C(=O)[C@H](C)[C@H]2N(CCCCn3cnc(-c4cccnc4)c3)C(=O)O[C@]12C` [TELITHROMYCIN], the MIC in the data set on Streptococcus pneumoniae [1] is no more than 0.06 mg/L; against Streptococcus pneumoniae [2] it was no more than 0.06 mg/L; in the data set on Streptococcus pneumoniae [3], no more than 0.06 mg/L; in the data set with Streptococcus pyogenes, 32 mg/L (≈ 39.4 µM); in the data set with Haemophilus influenzae [4], 4 mg/L (≈ 4.93 µM). In addition, the hepatic extraction ratio at 1 µM in data set [5] was determined as 0.7. Besides, in [6], the Stability result is “Stable”. Also, the half-life (as a rule, the time in which the quantity being followed falls by half) at 1 µM in data set [7] was less than 2 h. Besides, the IC50 (commonly the concentration at which inhibition is half-maximal) in data set [8] came to 40 µM. Besides, the ED50 in the data set with Streptococcus pneumoniae [9] stood at 31.2 mg/kg; with Haemophilus influenzae [10] it was 37.5 mg/kg.
As for `CC[C@H]1OC(=O)[C@H](C)C(=O)[C@H](C)[C@@H](O[C@@H]2O[C@H](C)C[C@H](N(C)C)[C@H]2O)[C@](C)(O)C[C@@H](C)C(=O)[C@H](C)[C@H]2N(C3CN(Cc4c(OC)cnc5ncccc45)C3)C(=O)O[C@]12C`, the MIC with Streptococcus pneumoniae [1] was no more than 0.06 mg/L; against Streptococcus pneumoniae [2], no more than 0.06 mg/L; against Streptococcus pneumoniae [3] it was no more than 0.06 mg/L; in the data set with Streptococcus pyogenes, no more than 0.06 mg/L; against Haemophilus influenzae [4], 8 mg/L (≈ 9.69 µM). The hepatic extraction ratio at 1 µM in [5] is 0.8. For the same compound, in [7], the half-life at 1 µM is less than 2 h.
With `CC[C@H]1OC(=O)[C@H](C)C(=O)[C@H](C)[C@@H](O[C@@H]2O[C@H](C)C[C@H](N(C)C)[C@H]2O)[C@](C)(O)C[C@@H](C)C(=O)[C@H](C)[C@H]2N(C3CN([C@H](C)c4ccnc5ncccc45)C3)C(=O)O[C@]12C`, the MIC is no more than 0.06 mg/L in the data set with Streptococcus pneumoniae [1]; no more than 0.06 mg/L in the data set on Streptococcus pneumoniae [2]; 0.25 mg/L (≈ 0.309 µM) against Streptococcus pneumoniae [3]; 1 mg/L (≈ 1.23 µM) against Streptococcus pyogenes; 4 mg/L (≈ 4.94 µM) with Haemophilus influenzae [4]. Further, the hepatic extraction ratio at 1 µM in data set [5] stood at 0.3. In data set [6], the Stability entry is given as “Unstable”. Besides, in data set [7], the half-life at 1 µM was less than 2 h. In data set [8], this compound returned an IC50 of 43 µM. For the same compound, the results for the ED50 in the data set on Streptococcus pneumoniae [9] and in the data set on Haemophilus influenzae [10] were 54.5 mg/kg and 35.6 mg/kg, respectively.
Take `CC[C@H]1OC(=O)[C@H](C)C(=O)[C@H](C)[C@@H](O[C@@H]2O[C@H](C)C[C@H](N(C)C)[C@H]2O)[C@](C)(O)C[C@@H](C)C(=O)[C@H](C)[C@H]2N(C3CN(Cc4c(O)cnc5ncccc45)C3)C(=O)O[C@]12C`: the MIC was no more than 0.06 mg/L against Streptococcus pneumoniae [1]; no more than 0.06 mg/L against Streptococcus pneumoniae [2]; no more than 0.06 mg/L in the data set with Streptococcus pneumoniae [3]; 0.25 mg/L (≈ 0.308 µM) in the data set on Streptococcus pyogenes; 4 mg/L (≈ 4.93 µM) in the data set with Haemophilus influenzae [4]. The hepatic extraction ratio at 1 µM in data set [5] is less than 0.3. For the same compound, in data set [6], the Stability entry is on record as “Unstable”. Besides, in [7], the half-life at 1 µM is less than 2 h. The IC50 in data set [8] turned out to be 140 µM.
In the case of `CC[C@H]1OC(=O)[C@H](C)C(=O)[C@H](C)[C@@H](O[C@@H]2O[C@H](C)C[C@H](N(C)C)[C@H]2O)[C@](C)(O)C[C@@H](C)C(=O)[C@H](C)[C@H]2N(C3CN(Cc4c(O)cnc5cccnc45)C3)C(=O)O[C@]12C`, the MIC against Streptococcus pneumoniae [1] is no more than 0.06 mg/L; in the data set on Streptococcus pneumoniae [2], no more than 0.06 mg/L; with Streptococcus pneumoniae [3], no more than 0.06 mg/L; against Streptococcus pyogenes, 0.5 mg/L (≈ 0.616 µM); against Haemophilus influenzae [4] it was 4 mg/L (≈ 4.93 µM). Besides, the hepatic extraction ratio at 1 µM in data set [5] is less than 0.3. In addition, the Stability result in data set [6] is “Stable”. Further, the half-life at 1 µM in data set [7] was less than 2 h. Half-maximal inhibition in data set [8] (IC50) required 67 µM. Further, the ED50 in the data set on Streptococcus pneumoniae [9] was determined as 26.8 mg/kg; with Haemophilus influenzae [10], 53.6 mg/kg.
On to `CC[C@H]1OC(=O)[C@H](C)[C@@H](O[C@H]2C[C@@](C)(OC)[C@@H](O)[C@H](C)O2)[C@H](C)[C@@H](O[C@@H]2O[C@H](C)C[C@H](N(C)C)[C@H]2O)[C@](C)(OC)C[C@@H](C)C(=O)[C@H](C)[C@@H](O)[C@]1(C)O` [CLARITHROMYCIN], for which the MIC in the data set with Streptococcus pneumoniae [1] is no more than 0.06 mg/L; in the data set on Streptococcus pneumoniae [2] it was greater than 64 mg/L; against Streptococcus pneumoniae [3] it was 16 mg/L (≈ 21.4 µM); with Streptococcus pyogenes, greater than 64 mg/L; against Haemophilus influenzae [4], 16 mg/L (≈ 21.4 µM). Moreover, the half-life at 1 µM in [7] is less than 2 h. For the same compound, the ED50 in the data set on Streptococcus pneumoniae [9] and with Haemophilus influenzae [10] was greater than 100 mg/kg in each case.
Take `CC[C@H]1OC(=O)[C@H](C)C(=O)[C@H](C)[C@@H](O[C@@H]2O[C@H](C)C[C@H](N(C)C)[C@H]2O)[C@](C)(O)C[C@@H](C)C(=O)[C@H](C)[C@H]2N(C3CN([C@@H](C)c4ccnc5ncccc45)C3)C(=O)O[C@]12C`: the MIC in the data set on Streptococcus pneumoniae [1] was no more than 0.06 mg/L; against Streptococcus pneumoniae [2] it was no more than 0.06 mg/L; in the data set on Streptococcus pneumoniae [3], 0.25 mg/L (≈ 0.309 µM); against Streptococcus pyogenes, 16 mg/L (≈ 19.8 µM); against Haemophilus influenzae [4] it was 16 mg/L (≈ 19.8 µM). In data set [7], the half-life at 1 µM was less than 2 h.
In the case of `CC[C@H]1OC(=O)[C@H](C)C(=O)[C@H](C)[C@@H](O[C@@H]2O[C@H](C)C[C@H](N(C)C)[C@H]2O)[C@](C)(O)C[C@@H](C)C(=O)[C@H](C)[C@H]2N(C3CN(Cc4ccnc5cccnc45)C3)C(=O)O[C@]12C`, the MIC in the data set on Streptococcus pneumoniae [1] is no more than 0.06 mg/L; in the data set with Streptococcus pneumoniae [2] it was no more than 0.06 mg/L; against Streptococcus pneumoniae [3] it was no more than 0.06 mg/L; with Streptococcus pyogenes, 1 mg/L (≈ 1.26 µM); in the data set on Haemophilus influenzae [4], 8 mg/L (≈ 10.1 µM). For the same compound, the hepatic extraction ratio at 1 µM in data set [5] came to 0.7. The Stability result in data set [6] is recorded as “Stable”. In addition, in data set [7], the half-life at 1 µM is less than 2 h. Besides, in data set [8], it took 196 µM to reach half-maximal inhibition (IC50).
`CC[C@H]1OC(=O)[C@H](C)C(=O)[C@H](C)[C@@H](O[C@@H]2O[C@H](C)C[C@H](N(C)C)[C@H]2O)[C@](C)(O)C[C@@H](C)C(=O)[C@H](C)[C@H]2N(C3CN(Cc4cccc5nc[nH]c45)C3)C(=O)O[C@]12C`: the MIC against Streptococcus pneumoniae [1] is no more than 0.06 mg/L; against Streptococcus pneumoniae [2], 0.125 mg/L (≈ 0.159 µM); against Streptococcus pneumoniae [3], 0.5 mg/L (≈ 0.638 µM); against Streptococcus pyogenes, 8 mg/L (≈ 10.2 µM); against Haemophilus influenzae [4], 8 mg/L (≈ 10.2 µM). Besides, the half-life at 1 µM in data set [7] is less than 2 h.
For `CC[C@H]1OC(=O)[C@H](C)C(=O)[C@H](C)[C@@H](O[C@@H]2O[C@H](C)C[C@H](N(C)C)[C@H]2O)[C@](C)(O)C[C@@H](C)C(=O)[C@H](C)[C@H]2N(C3CN(Cc4ccnc5ncccc45)C3)C(=O)O[C@]12C`, the MIC in the data set on Streptococcus pneumoniae [1] is no more than 0.06 mg/L; in the data set with Streptococcus pneumoniae [2] it was no more than 0.06 mg/L; with Streptococcus pneumoniae [3], 0.12 mg/L (≈ 0.151 µM); against Streptococcus pyogenes it was 1 mg/L (≈ 1.26 µM); against Haemophilus influenzae [4] it was 4 mg/L (≈ 5.03 µM). Besides, the hepatic extraction ratio at 1 µM in data set [5] was 0.6. For the same compound, the Stability entry in [6] is reported as “Unstable”. The half-life at 1 µM in [7] was less than 2 h. This compound also registered an IC50 in data set [8] of 80 µM.
